From ChEMBL document CHEMBL1129626, “Cyclic HIV protease inhibitors: synthesis, conformational analysis, P2/P2' structure-activity relationship, and molecular recognition of cyclic ureas” (J Med Chem, 1996)

What was measured:
[1] = Bioavailability in rat; assay type: ADME, organism-based; details: in vivo
Summary of the method: (§1)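 Rats (n = 4/group) were given an oral dose of 10 mg/kg in a propylene glycol / poly(ethylene glycol) 400 / water formulation. Cmax is the observed peak plasma concentration after the oral dose. F% is AUC(po)/AUC, with AUC taken from time zero to infinity and normalized for dose.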

[2] = tested on: Human immunodeficiency virus 1; assay: Inhibition of viral infection in HIV-1 (RF)-infected MT-2 cells with an oligonucleotide-based sandwich hybridization assay.; assay type: functional, MT2
Summary of the method: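 Uninfected MT-2 cells were preincubated for 30 min with serial dilutions of compound, then infected with HIV-1 RF and cultured for 3 days at 37 °C, 5% CO2. Lysates were assayed for viral RNA by microtiter oligonucleotide sandwich hybridization.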

[3] = Bioavailability as maximal plasma concentration in dogs; assay type: ADME, organism-based, Canis lupus familiaris; details: dog
Summary of the method: (§2)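 Dogs received an oral dose of 10 mg/kg. Cmax is the observed peak plasma concentration after the oral dose. Oral bioavailability is the dose-normalized ratio AUC(po)/AUC, with the plasma concentration–time area taken from zero to infinity.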

[4] = (§3) Bioavailability as maximal plasma concentration in rats; assay type: ADME, organism-based; details: rat; summary of the method: as §1
[5] = target: Human immunodeficiency virus type 1 protease (Human immunodeficiency virus 1, UniProt Q72874); assay: Inhibitory activity against HIV-1 protease
Summary of the method: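 HIV-1 protease Ki from cleavage of a fluorescent peptide substrate, products resolved by HPLC. Inhibitor was tested at four concentrations spanning 0.1–10 000 nM, the range chosen per inhibitor.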

[6] = Bioavailability in dog; assay type: ADME, organism-based, Canis lupus familiaris; details: in vivo; summary of the method: as §2
[7] = as §3; assay type: ADME, organism-based; details: rat; summary of the method: as §1; remark: listed apart in the source
[8] = Human immunodeficiency virus 1, MT2

| SMILES | IC90 [2, 8] | Ki [5] | further results |
| --- | --- | --- | --- |
| O=C1N(Cc2cccc(O)c2)[C@H](Cc2ccccc2)[C@H](O)[C@@H](O)[C@@H](Cc2ccccc2)N1Cc1cccc(O)c1 | 0.054 µM | 0.00012 µM | bioavailability [1]: 30%; Cmax [3]: 2 µM; Cmax [4]: 0.81 µM; bioavailability [6]: 16% |
| C=CCN1C(=O)N(CC=C)[C@H](Cc2ccccc2)[C@H](O)[C@@H](O)[C@H]1Cc1ccccc1 | 4.7 µM | 0.0052 µM | bioavailability [1]: 49%; Cmax [4]: 2.7 µM |
| CCCCN1C(=O)N(CCCC)[C@H](Cc2ccccc2)[C@H](O)[C@@H](O)[C@H]1Cc1ccccc1 | 0.68 µM | 0.0014 µM | – |
| O=C1N(Cc2cccc(CO)c2)[C@H](Cc2ccccc2)[C@H](O)[C@@H](O)[C@@H](Cc2ccccc2)N1Cc1cccc(CO)c1 | 0.038 µM | 0.00014 µM | bioavailability [1]: 18%; Cmax [4]: 0.83 µM |
| CC(C)=CCN1C(=O)N(CC=C(C)C)[C@H](Cc2ccccc2)[C@H](O)[C@@H](O)[C@H]1Cc1ccccc1 | 0.87 µM | – | Cmax [4]: < 0.4 µM |
| O=C1N(CC2CCCC2)[C@H](Cc2ccccc2)[C@H](O)[C@@H](O)[C@@H](Cc2ccccc2)N1CC1CCCC1 | 1.7 µM | 0.0043 µM | Cmax [4]: 0.2 µM |
| O=C1N(Cc2ccccc2)[C@H](Cc2ccccc2)[C@H](O)[C@@H](O)[C@@H](Cc2ccccc2)N1Cc1ccccc1 | 0.83 µM | 0.003 µM | Cmax [4]: 1.3 µM |
| COc1ccccc1CN1C(=O)N(Cc2ccccc2OC)[C@H](Cc2ccccc2)[C@H](O)[C@@H](O)[C@H]1Cc1ccccc1 | 22.9 µM | 1.87 µM | – |
| O=C1N(Cc2cccc(Cl)c2)[C@H](Cc2ccccc2)[C@H](O)[C@@H](O)[C@@H](Cc2ccccc2)N1Cc1cccc(Cl)c1 | 1.3 µM | 0.00089 µM | Cmax [4]: 0.3 µM |
| C=C(C)CN1C(=O)N(CC(=C)C)[C@H](Cc2ccccc2)[C@H](O)[C@@H](O)[C@H]1Cc1ccccc1 | 7.6 µM | 0.0073 µM | – |
| COc1cccc(CN2C(=O)N(Cc3cccc(OC)c3)[C@H](Cc3ccccc3)[C@H](O)[C@@H](O)[C@H]2Cc2ccccc2)c1 | 1.3 µM | 0.0016 µM | – |
| CCCN1C(=O)N(Cc2ccc3ccccc3c2)[C@H](Cc2ccccc2)[C@H](O)[C@@H](O)[C@H]1Cc1ccccc1 | 3.3 µM | 0.0011 µM | – |
| C=CCN1C(=O)N(Cc2ccc3ccccc3c2)[C@H](Cc2ccccc2)[C@H](O)[C@@H](O)[C@H]1Cc1ccccc1 | 0.99 µM | 0.0014 µM | – |
| CCCCCCN1C(=O)N(CCCCCC)[C@H](Cc2ccccc2)[C@H](O)[C@@H](O)[C@H]1Cc1ccccc1 | > 102 µM | 0.0046 µM | – |
| O=C1N(Cc2cccnc2)[C@H](Cc2ccccc2)[C@H](O)[C@@H](O)[C@@H](Cc2ccccc2)N1Cc1ccc2ccccc2c1 | 0.72 µM | 0.0052 µM | – |
| COCCOCCN1C(=O)N(CCOCCOC)[C@H](Cc2ccccc2)[C@H](O)[C@@H](O)[C@H]1Cc1ccccc1 | > 94 µM | 7.7 µM | – |
| CC(C)CCCN1C(=O)N(CCCC(C)C)[C@H](Cc2ccccc2)[C@H](O)[C@@H](O)[C@H]1Cc1ccccc1 | 8.1 µM | 0.007 µM | – |
| O=C1N(Cc2cccc(Br)c2)[C@H](Cc2ccccc2)[C@H](O)[C@@H](O)[C@@H](Cc2ccccc2)N1Cc1cccc(Br)c1 | 1.2 µM | 0.0014 µM | – |
| O=C1N(Cc2ccc(F)cc2)[C@H](Cc2ccccc2)[C@H](O)[C@@H](O)[C@@H](Cc2ccccc2)N1Cc1ccc2ccccc2c1 | 1.1 µM | 0.0036 µM | – |
| CCCN1C(=O)N(CCC)[C@H](Cc2ccccc2)[C@H](O)[C@@H](O)[C@H]1Cc1ccccc1 | 54 µM | 0.008 µM | – |
| O=C1N(CC2CCCCC2)[C@H](Cc2ccccc2)[C@H](O)[C@@H](O)[C@@H](Cc2ccccc2)N1CC1CCCCC1 | > 96 µM | 0.037 µM | – |

| SMILES | IC90 [2, 8] | Ki [5] | further results |
| --- | --- | --- | --- |
| CN1C(=O)N(C)[C@H](Cc2ccccc2)[C@H](O)[C@@H](O)[C@H]1Cc1ccccc1 | > 141 µM | 5.7 µM | – |
| CCN1C(=O)N(CC)[C@H](Cc2ccccc2)[C@H](O)[C@@H](O)[C@H]1Cc1ccccc1 | > 132 µM | 0.1 µM | – |
| O=C1N(Cc2ccc(O)cc2)[C@H](Cc2ccccc2)[C@H](O)[C@@H](O)[C@@H](Cc2ccccc2)N1Cc1ccc(O)cc1 | 0.032 µM | 0.00012 µM | bioavailability [1]: 22%; Cmax [4]: 0.39 µM |
| O=C1N(Cc2cccc(O)c2)[C@H](Cc2ccccc2)[C@H](O)[C@@H](O)[C@@H](Cc2ccccc2)N1Cc1ccc2ccccc2c1 | 0.145 µM | 0.00033 µM | Cmax [3]: 2.7 µM; Cmax [4]: 0.96 µM; Cmax [7]: 0.96 µM |
| O=C1N(Cc2cccc([N+](=O)[O-])c2)[C@H](Cc2ccccc2)[C@H](O)[C@@H](O)[C@@H](Cc2ccccc2)N1Cc1cccc([N+](=O)[O-])c1 | 0.97 µM | 0.0028 µM | – |
| O=C1N(Cc2cccc(F)c2)[C@H](Cc2ccccc2)[C@H](O)[C@@H](O)[C@@H](Cc2ccccc2)N1Cc1cccc(F)c1 | 0.71 µM | 0.003 µM | – |
| O=C1N(Cc2ccccc2Cl)[C@H](Cc2ccccc2)[C@H](O)[C@@H](O)[C@@H](Cc2ccccc2)N1Cc1ccccc1Cl | 11.3 µM | 0.24 µM | – |
| CC(C)CCCCCN1C(=O)N(CCCCCC(C)C)[C@H](Cc2ccccc2)[C@H](O)[C@@H](O)[C@H]1Cc1ccccc1 | > 18 µM | 0.11 µM | – |
| Cc1ccc(CN2C(=O)N(Cc3ccc(C)cc3)[C@H](Cc3ccccc3)[C@H](O)[C@@H](O)[C@H]2Cc2ccccc2)cc1 | 4.3 µM | 0.0057 µM | – |
| COCCN1C(=O)N(CCOC)[C@H](Cc2ccccc2)[C@H](O)[C@@H](O)[C@H]1Cc1ccccc1 | > 114 µM | 0.8 µM | – |
| O=C1N(CC2CC2)[C@H](Cc2ccccc2)[C@H](O)[C@@H](O)[C@@H](Cc2ccccc2)N1CC1CC1 | 1.8 µM | – | bioavailability [1]: 100%; Cmax [3]: 9.2 µM; Cmax [4]: 4.3 µM; bioavailability [6]: 48% |
| CCCCCCCN1C(=O)N(CCCCCCC)[C@H](Cc2ccccc2)[C@H](O)[C@@H](O)[C@H]1Cc1ccccc1 | > 96 µM | 0.26 µM | – |
| O=C1N(Cc2ccc(F)cc2)[C@H](Cc2ccccc2)[C@H](O)[C@@H](O)[C@@H](Cc2ccccc2)N1Cc1ccc(F)cc1 | 0.6 µM | 0.0014 µM | Cmax [4]: 1.6 µM |
| CCCCN1C(=O)N(Cc2ccc3ccccc3c2)[C@H](Cc2ccccc2)[C@H](O)[C@@H](O)[C@H]1Cc1ccccc1 | 0.75 µM | 0.0006 µM | – |
| CC(C)CN1C(=O)N(CC(C)C)[C@H](Cc2ccccc2)[C@H](O)[C@@H](O)[C@H]1Cc1ccccc1 | > 100 µM | 0.049 µM | – |
| O=C1N(Cc2ccc(CO)cc2)[C@H](Cc2ccccc2)[C@H](O)[C@@H](O)[C@@H](Cc2ccccc2)N1Cc1ccc2ccccc2c1 | 0.21 µM | 0.00093 µM | – |
| O=C1N(Cc2ccccc2)[C@H](Cc2ccccc2)[C@H](O)[C@@H](O)[C@@H](Cc2ccccc2)N1Cc1ccc2ccccc2c1 | 7.5 µM | 0.0023 µM | – |
| Nc1cccc(CN2C(=O)N(Cc3ccc4ccccc4c3)[C@H](Cc3ccccc3)[C@H](O)[C@@H](O)[C@H]2Cc2ccccc2)c1 | 0.084 µM | 0.001 µM | – |
| CCOCCN1C(=O)N(CCOCC)[C@H](Cc2ccccc2)[C@H](O)[C@@H](O)[C@H]1Cc1ccccc1 | > 106 µM | 1.1 µM | – |
| COc1ccc(CN2C(=O)N(Cc3ccc(OC)cc3)[C@H](Cc3ccccc3)[C@H](O)[C@@H](O)[C@H]2Cc2ccccc2)cc1 | 7.6 µM | 0.157 µM | – |
| O=C1N(Cc2ccc(CO)cc2)[C@H](Cc2ccccc2)[C@H](O)[C@@H](O)[C@@H](Cc2ccccc2)N1Cc1ccc(CO)cc1 [DMP-323] | – | – | bioavailability [1]: 27%; IC90 [2]: 0.057 µM; Cmax [3]: 2.8 µM; Cmax [4]: 0.78 µM; bioavailability [6]: 37% |
